Values after ≈ are worked out from the molar mass of the structure shown.

The nature of data set [1]: Toxicity in male rat assessed as NOAEL by 6 months toxicology study. The settings on record: in vivo, 4380 h. Put shortly: (§1)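 Pivotal 6-month repeat-dose toxicology study in rats with daily dosing up to 125 mg/kg/day. Males and females were assessed separately, and a NOAEL was assigned for each sex.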
In a further data set the target is Cytochrome P450 2D6 (Homo sapiens, UniProt P10635). The data set can be described thus: Inhibition of CYP2D6 (unknown origin) using coumarin as substrate preincubated with enzyme for 10 mins followed by NADPH addition and measured after 20 to 50 mins by fluorescence based method.
For a further data set, the target named is T1, Cytochrome P450 1A2 (Homo sapiens, UniProt P05177).
T1 sequence (P05177 whole entry): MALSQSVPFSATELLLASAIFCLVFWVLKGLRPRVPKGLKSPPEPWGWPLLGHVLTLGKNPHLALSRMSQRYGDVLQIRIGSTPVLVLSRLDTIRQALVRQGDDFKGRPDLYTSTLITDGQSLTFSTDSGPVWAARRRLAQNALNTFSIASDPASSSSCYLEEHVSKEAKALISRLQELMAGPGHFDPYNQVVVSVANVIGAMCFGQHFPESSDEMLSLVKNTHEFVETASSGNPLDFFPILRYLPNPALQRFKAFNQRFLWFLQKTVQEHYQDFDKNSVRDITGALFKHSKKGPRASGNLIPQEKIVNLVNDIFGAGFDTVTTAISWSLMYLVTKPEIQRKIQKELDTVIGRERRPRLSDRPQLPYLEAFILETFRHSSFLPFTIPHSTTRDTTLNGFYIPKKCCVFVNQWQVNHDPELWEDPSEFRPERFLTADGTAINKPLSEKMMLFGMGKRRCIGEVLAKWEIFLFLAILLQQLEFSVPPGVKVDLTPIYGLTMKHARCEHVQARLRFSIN
The data set can be described thus: Inhibition of human recombinant CYP1A2 using coumarin as substrate preincubated with enzyme for 10 mins followed by NADPH addition and measured after 20 to 50 mins by fluorescence based method.

A short description of data set [2]: Oral bioavailability in Wistar Han rat measured up to 24 hrs by LC-MS/MS analysis. Format: ADME, organism-based. The following applies: in vivo.
The nature of data set [3]: Toxicity in rat bone marrow by micronucleus test.
Data set [4] in a line: Lipophilicity, log D of the compound. The following applies: octanol/water.
Data set [5] in a line: Toxicity in dog assessed as NOAEL by 9 months toxicology study. More on the design: species or system Canis lupus familiaris. The following applies: in vivo, 6570 h. In short, it runs like this: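 Pivotal 9-month repeat-dose toxicology study in dogs with daily dosing up to 100 mg/kg/day. Endpoints included food consumption, body weight and pathology. The NOAEL was assigned from these findings.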

Data set [6] concerns the target Voltage-gated inwardly rectifying potassium channel KCNH2 (Homo sapiens, UniProt Q12809).
The nature of data set [7]: Drug uptake in human hepatocytes assessed as covalent binding measured per mg protein. Format: ADME, cell-based, Hepatocyte. Put shortly:
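[14C]-labelled compound incubated with human hepatocytes; covalently bound radioactivity expressed as pmol per mg protein.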

A further data set deals with Mus musculus. As to the kind of experiment: In vivo inhibition of MPO in peritoneal lavage of zymosan-induced neutrophilic peritonitis BALB/c mouse model at 0.01 to 10 umol/kg, po administered 2 hrs prior to zymosan injection and measured after 2 hrs by chemiluminescence assay. Format: functional, organism-based. The following applies: dose 0.01-10 µmol/kg, time 4.0 hrs, DDE = dose-dependent effect. Put shortly:
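BALB/c mice given 10, 1, 0.1 or 0.01 µmol/kg orally 2 h before intraperitoneal zymosan. Peritoneal lavage collected 2 h later and peroxidase activity quantified by chemiluminescence; neutrophils dominate the infiltrate, so activity attributed to MPO.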

Another data set has as its target Cytochrome P450 2C9 (Homo sapiens, UniProt P11712). As to the kind of experiment: Inhibition of human recombinant CYP2C9 using coumarin as substrate preincubated with enzyme for 10 mins followed by NADPH addition and measured after 20 to 50 mins by fluorescence based method.
The target in another data set is Cytochrome P450 2C19 (Homo sapiens, UniProt P33261). The data set can be described thus: Inhibition of human recombinant CYP2C19 using coumarin as substrate preincubated with enzyme for 10 mins followed by NADPH addition and measured after 20 to 50 mins by fluorescence based method.
A short description of data set [8]: Toxicity in dog assessed as food intake by 9 months toxicology study. The following applies: in vivo, 6570 h. Also noted: species or system Canis lupus familiaris. In short, it runs like this: (§2)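 Pivotal 9-month repeat-dose toxicology study in dogs at doses up to 100 mg/kg/day, with food consumption, body weight and pathology monitored.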
A short description of data set [9]: Apparent permeability of the compound across apical to basolateral side in human Caco-2 cells at 10 uM by LC-MS/MS analysis. Background: Caco-2 cells form a polarised layer with tight junctions and transporters.
The nature of data set [10]: Toxicity in dog assessed as body weight by 9 months toxicology study. Also noted: species or system Canis lupus familiaris. The settings on record: in vivo, 6570 h. Put shortly: as §2
Another data set in a line: physchem. The following applies: phosphate buffer, pH 7.4.
The target of a further data set is Cytochrome P450 3A4 (Homo sapiens, UniProt P08684).
Data set [11] in a line: Toxicity in female rat assessed as NOAEL by 6 months toxicology study. The settings on record: in vivo, 4380 h. In short, it runs like this: as §1
A short description of data set [12]: Oral bioavailability in Beagle dog measured up to 24 hrs by LC-MS/MS analysis. Format: ADME, organism-based, Canis lupus familiaris. The following applies: in vivo.
The nature of data set [13]: Drug uptake in Lister Hooded rat pigmented skin at 4.55 umol/kg, po measured after 24 hrs by whole body autoradiography. Format: ADME, organism-based, Skin of body. The following applies: in vivo, dose 4.55 µmol/kg. Put shortly: (§3)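 Rats were given a single oral dose of 10 MBq/kg of the [14C]-labelled compound. Whole-body autoradiography was done 24 h post-dose on sections before and after extraction, with the nonextractable liver fraction taken from the extracted sections. Whole-body drug-related material was also measured at 7 days.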

Data set [14] is described as follows: Drug uptake in Lister Hooded rat eyes at 4.55 umol/kg, po measured after 24 hrs by whole body autoradiography. It is filed as ADME, organism-based, Eye. The following applies: in vivo, dose 4.55 µmol/kg. In short, it runs like this:
as §3

Data set [15] can be described thus: Drug uptake in Lister Hooded rat at 4.55 umol/kg, po measured after 7 days by whole body autoradiography. It is filed as ADME, organism-based. The settings on record: in vivo, 168 h, at 4.55 µmol/kg, time 7 day. In short, it runs like this: as §3
Data set [16] in a line: Drug uptake in Lister Hooded rat liver assessed as nonextractable fraction at 4.55 umol/kg, po measured after 24 hrs by whole body autoradiography. Format: ADME, organism-based. The following applies: in vivo, at 4.55 µmol/kg. In short, it runs like this:
as §3

Cytochrome P450 3A4, sequence (P08684 whole entry): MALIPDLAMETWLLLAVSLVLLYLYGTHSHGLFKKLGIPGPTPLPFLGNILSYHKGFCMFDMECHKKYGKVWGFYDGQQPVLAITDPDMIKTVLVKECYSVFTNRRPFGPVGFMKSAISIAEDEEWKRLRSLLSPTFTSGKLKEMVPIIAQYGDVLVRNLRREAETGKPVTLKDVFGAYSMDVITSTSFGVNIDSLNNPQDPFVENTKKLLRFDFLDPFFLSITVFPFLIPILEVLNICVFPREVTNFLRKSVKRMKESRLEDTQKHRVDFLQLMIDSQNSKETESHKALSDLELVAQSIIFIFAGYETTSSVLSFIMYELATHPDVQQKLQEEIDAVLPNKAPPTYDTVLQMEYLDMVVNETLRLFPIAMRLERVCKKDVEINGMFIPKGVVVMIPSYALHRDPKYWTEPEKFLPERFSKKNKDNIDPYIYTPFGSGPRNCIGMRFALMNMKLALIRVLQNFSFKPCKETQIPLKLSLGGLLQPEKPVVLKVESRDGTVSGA
Cytochrome P450 2D6, sequence (P10635 whole entry): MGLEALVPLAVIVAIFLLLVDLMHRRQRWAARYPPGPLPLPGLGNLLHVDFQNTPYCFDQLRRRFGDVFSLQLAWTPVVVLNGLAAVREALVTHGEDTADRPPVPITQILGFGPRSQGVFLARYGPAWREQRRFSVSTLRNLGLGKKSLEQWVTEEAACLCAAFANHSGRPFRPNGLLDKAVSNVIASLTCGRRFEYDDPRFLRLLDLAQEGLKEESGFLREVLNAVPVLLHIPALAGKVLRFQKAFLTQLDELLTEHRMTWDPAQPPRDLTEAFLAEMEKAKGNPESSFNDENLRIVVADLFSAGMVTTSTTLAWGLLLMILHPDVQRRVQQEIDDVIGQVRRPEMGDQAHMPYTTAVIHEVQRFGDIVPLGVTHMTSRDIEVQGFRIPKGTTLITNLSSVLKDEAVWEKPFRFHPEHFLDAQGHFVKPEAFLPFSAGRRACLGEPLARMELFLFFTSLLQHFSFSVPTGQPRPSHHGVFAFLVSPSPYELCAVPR
Cytochrome P450 2C9, sequence (P11712 whole entry): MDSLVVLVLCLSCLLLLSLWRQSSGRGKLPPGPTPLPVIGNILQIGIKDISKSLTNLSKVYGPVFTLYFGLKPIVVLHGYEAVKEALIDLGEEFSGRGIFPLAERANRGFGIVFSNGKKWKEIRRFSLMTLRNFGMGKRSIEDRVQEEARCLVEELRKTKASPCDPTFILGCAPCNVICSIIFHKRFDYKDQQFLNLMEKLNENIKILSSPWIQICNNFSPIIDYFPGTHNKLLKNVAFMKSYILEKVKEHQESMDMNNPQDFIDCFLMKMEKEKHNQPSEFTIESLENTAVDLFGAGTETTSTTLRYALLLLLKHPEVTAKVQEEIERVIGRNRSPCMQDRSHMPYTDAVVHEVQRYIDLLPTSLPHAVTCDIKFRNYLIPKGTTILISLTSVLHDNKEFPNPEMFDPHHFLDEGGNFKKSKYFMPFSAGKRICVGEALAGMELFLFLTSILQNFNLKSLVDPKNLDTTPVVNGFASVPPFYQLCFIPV
Voltage-gated inwardly rectifying potassium channel KCNH2, sequence (Q12809 whole entry): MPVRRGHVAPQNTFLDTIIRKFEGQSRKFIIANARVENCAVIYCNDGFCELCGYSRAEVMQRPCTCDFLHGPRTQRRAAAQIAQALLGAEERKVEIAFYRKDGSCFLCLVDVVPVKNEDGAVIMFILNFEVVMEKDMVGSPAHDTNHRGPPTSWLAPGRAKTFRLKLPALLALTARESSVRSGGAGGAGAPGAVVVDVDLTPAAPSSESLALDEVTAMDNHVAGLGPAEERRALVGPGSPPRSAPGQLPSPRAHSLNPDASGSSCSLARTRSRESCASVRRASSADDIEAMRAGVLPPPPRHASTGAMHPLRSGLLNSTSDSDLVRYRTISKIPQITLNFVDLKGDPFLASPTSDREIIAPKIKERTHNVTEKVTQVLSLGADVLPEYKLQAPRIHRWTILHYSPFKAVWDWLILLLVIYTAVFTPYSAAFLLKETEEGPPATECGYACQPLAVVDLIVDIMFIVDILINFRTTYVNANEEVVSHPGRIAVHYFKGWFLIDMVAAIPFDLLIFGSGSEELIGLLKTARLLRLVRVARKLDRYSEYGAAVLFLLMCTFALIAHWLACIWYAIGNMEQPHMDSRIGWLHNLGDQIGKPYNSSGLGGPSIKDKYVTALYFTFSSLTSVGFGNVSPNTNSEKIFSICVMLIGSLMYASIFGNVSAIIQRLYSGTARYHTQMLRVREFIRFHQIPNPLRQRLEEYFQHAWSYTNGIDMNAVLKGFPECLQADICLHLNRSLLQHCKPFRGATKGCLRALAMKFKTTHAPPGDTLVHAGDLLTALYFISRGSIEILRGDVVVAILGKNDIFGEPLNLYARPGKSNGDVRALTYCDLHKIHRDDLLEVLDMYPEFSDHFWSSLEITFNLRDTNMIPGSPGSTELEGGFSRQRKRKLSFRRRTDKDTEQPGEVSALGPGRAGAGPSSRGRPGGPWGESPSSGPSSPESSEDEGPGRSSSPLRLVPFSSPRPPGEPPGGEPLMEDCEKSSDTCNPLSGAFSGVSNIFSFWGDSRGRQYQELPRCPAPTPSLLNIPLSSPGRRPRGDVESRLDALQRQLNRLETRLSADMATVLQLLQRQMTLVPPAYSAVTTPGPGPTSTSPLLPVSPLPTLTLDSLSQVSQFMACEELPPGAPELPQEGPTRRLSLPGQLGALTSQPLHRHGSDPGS
Cytochrome P450 2C19, sequence (P33261 whole entry): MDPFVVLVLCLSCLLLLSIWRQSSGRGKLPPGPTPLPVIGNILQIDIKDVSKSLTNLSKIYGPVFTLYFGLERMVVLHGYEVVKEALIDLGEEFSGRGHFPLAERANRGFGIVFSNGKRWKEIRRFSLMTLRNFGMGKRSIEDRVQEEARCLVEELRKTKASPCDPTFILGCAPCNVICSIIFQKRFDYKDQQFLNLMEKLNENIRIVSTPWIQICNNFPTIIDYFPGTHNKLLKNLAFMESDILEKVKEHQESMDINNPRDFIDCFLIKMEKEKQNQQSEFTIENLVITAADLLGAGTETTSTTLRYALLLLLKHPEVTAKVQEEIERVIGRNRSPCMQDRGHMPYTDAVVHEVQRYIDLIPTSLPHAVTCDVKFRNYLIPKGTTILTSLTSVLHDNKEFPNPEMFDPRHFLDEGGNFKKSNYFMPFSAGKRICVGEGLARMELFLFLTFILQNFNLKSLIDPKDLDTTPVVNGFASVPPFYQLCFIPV

With `C[C@@H](N)c1cc(Cl)ccc1Cn1c(=S)[nH]c(=O)c2[nH]ccc21`, the NOAEL in data set [1] is on record as 125 mg/kg/day; in data set [5] it was 100 mg/kg/day; in [11], 125 mg/kg/day. Moreover, the IC50 on Cytochrome P450 2D6 is > 30 µM; at Cytochrome P450 1A2 it was > 30 µM; in data set [6] it was 21 µM; at Cytochrome P450 2C9 it was > 30 µM; on Cytochrome P450 2C19, > 30 µM; on Cytochrome P450 3A4, 6 µM. Moreover, the results for the bioavailability in [2] and in [12] were 61% and 52%, respectively. Also, the Activity entry in data set [3], in [8] and in data set [10] was “Non-Toxic” in each case. This molecule also gave a logD in data set [4] of 1.2. The Drug uptake in data set [7] is reported as 56 pmol. Moreover, the inhibition entry with Mus musculus is “Dde”. In data set [9], the Papp A→B at 10 µM was 11 ×10⁻⁶ cm/s. The molecule also had a thermodynamic solubility at 18 h in the data set “physchem” of 270 µM (≈ 90.4 µg/mL).
In the case of `C[C@@H](N)c1cc(Cl)ccc1Cn1c2cc[nH]c2c(=O)[nH][14c]1=S`, the Drug uptake result in data set [13] is on record as “Active”; in [14] it was “Active”; in data set [15], 0.1%; in data set [16], < 0.2%.

What is called NOAEL is the highest dose or exposure tested at which no adverse effect was seen. As usually defined, the IC50 is the concentration at which inhibition is half-maximal. As a reminder, the bioavailability is the share of a dose that reaches the circulation, judged against a reference dose that is usually intravenous. The term logD denotes the decadic logarithm of the distribution of all forms, ionised or not, between an organic phase and buffer at a given pH. A higher logD goes with higher lipophilicity. Usually Papp A→B stands for how fast a substance crosses the layer from the apical side. A word on the thermodynamic solubility: it is solubility found after equilibrating the solid with the medium.

Values taken from ChEMBL document CHEMBL5126625, “Discovery of AZD4831, a Mechanism-Based Irreversible Inhibitor of Myeloperoxidase, As a Potential Treatment for Heart Failure with Preserved Ejection Fraction” (J Med Chem, 2022).
